Measured values: ChEMBL document CHEMBL1132951, “Resistance-modifying agents. 9. Synthesis and biological properties of benzimidazole inhibitors of the DNA repair enzyme poly(ADP-ribose) polymerase” (J Med Chem, 2000)

How the values were obtained:
[1] = molecular target: T1, Poly [ADP-ribose] polymerase 1 (Homo sapiens, UniProt P09874)
[2] = molecular target: T1, Poly [ADP-ribose] polymerase 1; test: In vitro inhibition against human full length PARP protein
Method in brief: (§1)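 Baculovirus-expressed, purified human full-length PARP (20 nM) with DNase I-activated calf thymus DNA (10 μg/mL) and NAD+ (500 μM, with [32P]NAD+). Run in 50 mM Tris pH 8.0, 10 mM MgCl2, 1 mM TCEP, 2% DMSO, 25 °C, 5 min (linear to 8 min). Stopped with ice-cold TCA and filtered. Acid-insoluble [32P]ADP-ribose read by phosphorimager. Ki from competitive-inhibition fit; tight-binding equation where needed.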

A2780 [3] = test: Potentiation of growth inhibition of A2780 cells along with 10 uM NU1085 in experiment 2; format: functional, cell-based; conditions: Homo sapiens
Method in brief: (§2)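 A2780 cells were grown in HEPES-RPMI 1640 + 10% FCS and seeded at 2.0–2.5 × 10^3 per well. After overnight attachment (16–24 h) they were exposed for 72 h to graded temozolomide or topotecan ± 10 μM PARP inhibitor (1% DMSO). Sulforhodamine B read at 570 nm, 5 replicate wells, % of matched control. IC50 by nonlinear regression; potentiation is IC50 alone over IC50 with inhibitor.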

A2780 [4] = test: Potentiation factor at 50% growth inhibition (IC50 of compound to that of compound along with PARP inhibitor) in experiment 1; format: functional, Homo sapiens
Method in brief: as §2

A2780 [5] = test: Potentiation of growth inhibition of A2780 cells along with 10 uM NU1085 in experiment 1; format: functional, cell-based; conditions: Homo sapiens
Method in brief: as §2

A2780 [6] = test: Potentiation factor at 50% growth inhibition (IC50 of compound to that of compound along with PARP inhibitor) in experiment 2; format: functional, Homo sapiens
Method in brief: as §2

A2780 [7] = test: Potentiation of growth inhibition of A2780 cells by compound alone in experiment 2; format: functional, cell-based; conditions: Homo sapiens
Method in brief: as §2

A2780 [8] = test: Potentiation of growth inhibition of A2780 cells by compound alone in experiment 1; format: functional, cell-based; conditions: Homo sapiens
Method in brief: as §2

[9] = molecular target: T1, Poly [ADP-ribose] polymerase 1; test: In vitro inhibition against human full length PARP protein; IA means inactive
Method in brief: as §1

A2780 [10] = test: Potentiation of growth inhibition of A2780 by compound alone in experiment 1; format: functional, cell-based; conditions: Homo sapiens
Method in brief: as §2

T1 sequence (P09874 whole entry): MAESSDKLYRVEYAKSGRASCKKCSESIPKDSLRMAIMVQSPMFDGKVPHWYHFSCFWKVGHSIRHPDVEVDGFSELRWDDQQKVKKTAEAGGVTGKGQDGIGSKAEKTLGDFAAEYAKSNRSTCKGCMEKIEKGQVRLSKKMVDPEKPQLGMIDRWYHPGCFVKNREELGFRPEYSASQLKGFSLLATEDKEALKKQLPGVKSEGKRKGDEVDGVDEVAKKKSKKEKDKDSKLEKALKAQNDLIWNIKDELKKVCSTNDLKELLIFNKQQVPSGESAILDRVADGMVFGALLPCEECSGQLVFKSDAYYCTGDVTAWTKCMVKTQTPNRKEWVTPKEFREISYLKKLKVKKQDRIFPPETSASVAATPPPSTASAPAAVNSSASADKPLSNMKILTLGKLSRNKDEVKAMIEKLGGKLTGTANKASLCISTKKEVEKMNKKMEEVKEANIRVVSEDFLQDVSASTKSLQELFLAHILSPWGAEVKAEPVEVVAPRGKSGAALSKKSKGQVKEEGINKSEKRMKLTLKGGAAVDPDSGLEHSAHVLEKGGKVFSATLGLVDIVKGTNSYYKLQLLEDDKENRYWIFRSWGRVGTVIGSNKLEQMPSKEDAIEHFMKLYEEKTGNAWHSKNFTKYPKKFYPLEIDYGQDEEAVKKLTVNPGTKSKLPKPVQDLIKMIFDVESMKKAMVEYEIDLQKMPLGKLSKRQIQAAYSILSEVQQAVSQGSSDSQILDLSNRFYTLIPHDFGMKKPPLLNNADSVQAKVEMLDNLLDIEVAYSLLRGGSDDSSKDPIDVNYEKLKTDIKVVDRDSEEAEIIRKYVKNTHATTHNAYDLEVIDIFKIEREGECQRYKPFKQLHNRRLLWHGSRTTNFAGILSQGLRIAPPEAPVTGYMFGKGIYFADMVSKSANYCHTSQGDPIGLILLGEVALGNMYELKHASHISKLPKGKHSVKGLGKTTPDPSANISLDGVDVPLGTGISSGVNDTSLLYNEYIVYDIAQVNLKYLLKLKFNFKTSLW

| Ki [1] [µM] | Structure (SMILES) | also measured |
| --- | --- | --- |
| 0.0068 | COc1ccc(-c2nc3c(C(N)=O)cccc3[nH]2)cc1 | – |
| 0.0081 | CCOC(=O)c1ccc(-c2nc3c(C(N)=O)cccc3[nH]2)cc1 | – |
| – | NC(=O)c1cccc2[nH]c(-c3ccc([N+](=O)[O-])cc3)nc12 | Ki [2]: 0.008 µM |
| 0.032 | COc1ccc(-c2nc3c(C(N)=O)cccc3n2C)cc1 | – |
| 0.35 | NC(=O)c1cccc2[nH]c(C(F)(F)F)nc12 | – |
| 0.29 | NC(=O)c1cccc2[nH]c(-c3ccc(C(=O)O)cc3)nc12 | – |
| 0.003 | NC(=O)c1cccc2nc(-c3ccc(Cl)cc3)[nH]c12 | – |
| 0.002 | COc1ccc(-c2nc3c(C(N)=O)cccc3[nH]2)cc1O | – |
| 0.0063 | NC(=O)c1cccc2[nH]c(-c3cccc(O)c3)nc12 | – |
| 0.0094 | NC(=O)c1cccc2[nH]c(-c3ccccc3Cl)nc12 | – |
| – | CC[C@@]1(O)C(=O)OCc2c1cc1n(c2=O)Cc2cc3c(CN(C)C)c(O)ccc3nc2-1 [TOPOTECAN] | IC50 (A2780 [3]): 8.7 µM; PF50 (A2780 [4]): 2.9; IC50 (A2780 [5]): 7.8 µM; PF50 (A2780 [6]): 2.5; IC50 (A2780 [7]): 22 µM; IC50 (A2780 [8]): 22.6 µM |
| 0.0054 | COc1ccc(-c2nc3c(C(N)=O)cccc3[nH]2)cc1OC | – |
| 0.0016 | NC(=O)c1cccc2[nH]c(-c3ccc(CO)cc3)nc12 | – |
| 0.0094 | C=CCOc1cc(-c2nc3c(C(N)=O)cccc3[nH]2)ccc1OC | – |
| 0.126 | COc1ccccc1-c1nc2c(C(N)=O)cccc2[nH]1 | – |
| 0.136 | COc1cc(-c2nc3c(C(N)=O)cccc3[nH]2)cc(OC)c1OC | – |
| 0.085 | CC(C)[Si](OCc1ccc(-c2nc3c(C(N)=O)cccc3[nH]2)cc1)(C(C)C)C(C)C | – |

| Ki [1] [µM] | Structure (SMILES) | also measured |
| --- | --- | --- |
| 0.009 | NC(=O)c1cccc2[nH]c(-c3ccccc3F)nc12 | – |
| 0.0106 | NC(=O)c1cccc2[nH]c(-c3ccccc3CO)nc12 | – |
| – | CNC(=O)c1cccc2[nH]c(-c3ccc(O)cc3)nc12 | Ki [9]: Not Active |
| 0.008 | NC(=O)c1cccc2[nH]c(-c3cccc(C(F)(F)F)c3)nc12 | – |
| 0.0058 | CN(C)c1ccc(-c2nc3c(C(N)=O)cccc3[nH]2)cc1 | – |
| 0.011 | NC(=O)c1cccc2nc(-c3ccc(N)cc3)[nH]c12 | – |
| 0.0068 | NC(=O)c1cccc2[nH]c(-c3cccc(CO)c3)nc12 | – |
| 0.19 | NC(=O)c1cccc2[nH]c(-c3ccccc3C(F)(F)F)nc12 | – |
| 0.0084 | NC(=O)c1cccc2[nH]c(-c3cccc(Cl)c3)nc12 | – |
| – | CNC(=O)c1cccc2[nH]c(-c3ccc(OC)cc3)nc12 | Ki [9]: Not Active |
| 0.004 | N#Cc1ccc(-c2nc3c(C(N)=O)cccc3[nH]2)cc1 | – |
| 0.099 | Cc1nc2c(C(N)=O)cccc2[nH]1 | – |
| – | Cn1nnc2c(C(N)=O)ncn2c1=O [TEMOZOLOMIDE] | IC50 (A2780 [3]): 183 µM; IC50 (A2780 [10]): 525 µM; PF50 (A2780 [4]): 2.8; IC50 (A2780 [5]): 188 µM; PF50 (A2780 [6]): 2; IC50 (A2780 [7]): 368 µM |
| 0.013 | COc1cc(-c2nc3c(C(N)=O)cccc3[nH]2)ccc1O | – |
| 0.006 | NC(=O)c1cccc2nc(-c3ccc(O)cc3)[nH]c12 | – |
| 10 | O=C(O)c1cccc2[nH]c(-c3ccc(O)cc3)nc12 | – |

| Structure (SMILES) | Ki [1] [µM] | also measured |
| --- | --- | --- |
| NC(=O)c1cccc2[nH]c(-c3ccc(C(F)(F)F)cc3)nc12 | 0.0012 | – |
| COc1ccc(-c2nc3c(C(N)=O)cccc3n2C(=O)OCc2ccccc2)cc1 | 0.53 | – |
| NC(=O)c1cccc2[nH]c(-c3ccc4c(c3)OCO4)nc12 | 0.0059 | – |
| NC(=O)c1cccc2[nH]cnc12 | 0.095 | – |
